{"data": "Measurements gathered from unrelated publications", "target": "Ephrin type-A receptor 1 (EPHA1, Homo sapiens, UniProt P21709)", "Residues used in one study (P21709 26-976)": "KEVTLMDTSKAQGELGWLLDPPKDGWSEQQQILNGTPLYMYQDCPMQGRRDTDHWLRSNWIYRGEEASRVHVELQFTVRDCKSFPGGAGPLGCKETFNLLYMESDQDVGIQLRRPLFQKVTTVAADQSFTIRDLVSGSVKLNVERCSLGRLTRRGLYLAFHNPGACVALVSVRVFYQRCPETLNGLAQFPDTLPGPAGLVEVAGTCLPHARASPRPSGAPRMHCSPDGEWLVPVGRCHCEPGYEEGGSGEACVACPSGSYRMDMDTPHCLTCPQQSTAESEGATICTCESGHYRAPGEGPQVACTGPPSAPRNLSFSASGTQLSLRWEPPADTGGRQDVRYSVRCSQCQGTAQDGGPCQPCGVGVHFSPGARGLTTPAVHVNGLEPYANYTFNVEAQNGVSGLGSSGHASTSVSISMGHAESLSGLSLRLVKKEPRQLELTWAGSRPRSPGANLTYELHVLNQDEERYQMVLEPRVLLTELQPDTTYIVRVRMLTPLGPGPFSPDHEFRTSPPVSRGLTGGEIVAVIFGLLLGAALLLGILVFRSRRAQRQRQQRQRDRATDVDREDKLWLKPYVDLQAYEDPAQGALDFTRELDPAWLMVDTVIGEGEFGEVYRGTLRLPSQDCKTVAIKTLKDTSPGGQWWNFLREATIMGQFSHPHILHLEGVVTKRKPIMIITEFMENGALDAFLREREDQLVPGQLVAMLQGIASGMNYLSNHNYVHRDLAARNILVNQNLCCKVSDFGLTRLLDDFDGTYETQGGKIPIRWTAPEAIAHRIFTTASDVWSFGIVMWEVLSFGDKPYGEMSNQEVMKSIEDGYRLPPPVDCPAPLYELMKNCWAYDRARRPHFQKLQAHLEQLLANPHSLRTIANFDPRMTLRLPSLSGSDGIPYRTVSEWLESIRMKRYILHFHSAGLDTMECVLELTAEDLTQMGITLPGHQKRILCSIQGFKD", "note": "Each line is one published result; the experiments were not run side by side."}
{"Compound": "O=C(N[C@H]1CCCCC/C=C\\C2C[C@@]2(C(=O)O)NC(=O)[C@@H]2C[C@@H](Oc3ccncc3)CN2C1=O)OC1CCCC1 (some centres unmarked)", "read-out": "cell-free assay", "technique": "competition with immobilised ligand", "concentration": "1 µM", "measurement": "remaining binding", "value": "90%"}
{"Compound": "O=C(Nc1cnn(-c2csc(C(=O)NC3COC3)c2)c1)Nc1ccccc1Cl", "read-out": "enzyme activity", "action": "inhibitor", "concentration": "5 µM", "measurement": "remaining activity", "value": "99.1%"}
{"Compound": "CCS(=O)(=O)c1cc2cc(C[C@](O)(CC(C)(C)c3ccc(F)cc3C(N)=O)C(F)(F)F)[nH]c2cn1", "read-out": "cell-free assay", "technique": "competition with immobilised ligand", "concentration": "1 µM", "measurement": "remaining binding", "value": "100%"}
{"Compound": "Cc1cnc(NC2CCOCC2)nc1-n1cnc(C(=O)NC(CN)c2cc(F)cc(Cl)c2)c1 (centres unmarked)", "read-out": "enzyme activity", "action": "inhibitor", "technique": "radiometric", "concentration": "1 µM", "measurement": "remaining activity", "value": "99%"}
{"Compound": "c1ccc(CNc2nc(N3CCOc4ccccc43)nc3c2CCCC3)cc1", "read-out": "target engagement in cells", "action": "inhibitor", "technique": "chemoproteomics", "concentration": "20 mM", "measurement": "inhibition", "value": "-26.1%"}
{"Compound": "Cc1ccc(Nc2nccc(N(C)c3ccc4c(C)n(C)nc4c3)n2)cc1S(N)(=O)=O", "read-out": "enzyme activity", "action": "inhibitor", "concentration": "10 µM", "measurement": "inhibition", "value": "85%"}
{"Compound": "CNC(=O)Nc1ccc2c(c1)[C@@]1(CC2)OC(=O)N(CC(=O)N(Cc2ccc(F)cc2)[C@@H](C)C(F)(F)F)C1=O", "read-out": "cell-free assay", "technique": "competition with immobilised ligand", "concentration": "1 µM", "measurement": "remaining binding", "value": "100%"}
{"Compound": "COc1cc(Nc2c(C#N)cnc3cc(OCCCN4CCN(C)CC4)c(OC)cc23)c(Cl)cc1Cl", "read-out": "cell-free assay", "concentration": "0.5 µM", "measurement": "remaining signal", "value": "97.7%"}
{"Compound": "O=C(O)[C@@H]1[C@@H](Cn2nnc3ccccc3c2=O)CC[C@H]1C(=O)c1ccc(OCCC2CCOCC2)cc1", "read-out": "cell-free assay", "technique": "competition with immobilised ligand", "concentration": "1 µM", "measurement": "remaining binding", "value": "100%"}
{"Compound": "CCN(CC)CCNC(=O)c1c(C)[nH]c(/C=C2\\C(=O)Nc3ccc(F)cc32)c1C", "read-out": "enzyme activity", "action": "inhibitor", "concentration": "10 µM", "measurement": "inhibition", "value": "62%"}
{"Compound": "C[C@@H]1CN(c2cc(-c3nn(C)c4ccc(OC5(C)CC5)cc34)ncn2)C[C@H](C)O1", "read-out": "cell-free assay", "technique": "competition with immobilised ligand", "concentration": "1 µM", "measurement": "remaining binding", "value": "100%"}
{"Compound": "F[C@@H]1CCN(c2nccc(-c3cnn4ncccc34)n2)C1", "read-out": "binding", "concentration": "1 µM", "measurement": "remaining binding", "value": "79%"}
{"Compound": "Cc1ccc(C(=O)NCc2ccsc2)cc1C#Cc1cn(C(C)C)c2ncnc(N)c12", "read-out": "enzyme activity", "action": "inhibitor", "concentration": "1 µM", "measurement": "activity vs control", "value": "45%"}
{"Compound": "CC(C)(C)c1nc2c(s1)c1nc(N)ncc1c1ccc(NS(=O)(=O)c3c(F)cccc3F)c(F)c12", "read-out": "enzyme activity", "action": "inhibitor", "technique": "radiometric", "concentration": "1 µM", "measurement": "remaining activity", "value": "94%"}
{"Compound": "Cc1ccc(C(=O)Nc2ccc(CN3CCN(C)CC3)c(C(F)(F)F)c2)cc1C#Cc1cnc2cccnn12", "read-out": "cell-free assay", "concentration": "23.5 nM", "measurement": "remaining signal", "value": "55%"}
{"Compound": "C[C@@H]1CCN(C(=O)CC#N)C[C@@H]1N(C)c1ncnc2[nH]ccc12", "read-out": "cell-free assay", "concentration": "0.5 µM", "measurement": "remaining signal", "value": "98%"}
{"Compound": "COc1cc(-c2cc(-c3ccc(N4CCNCC4)cc3)cnc2C)cc(OC)c1OC", "read-out": "enzyme activity", "action": "inhibitor", "concentration": "0.1 µM", "measurement": "inhibition", "value": "3%"}
